Experimental data taken from ChEMBL document CHEMBL4196195, “( R)- N-(1-Methyl-2-hydroxyethyl)-13-( S)-methyl-arachidonamide (AMG315): A Novel Chiral Potent Endocannabinoid Ligand with Stability to Metabolizing Enzymes” (J Med Chem, 2018).

Legend:
Format in all cases: ADME
[1] = target: T1, ABHD6 (monoacylglycerol lipase ABHD6) (Homo sapiens, UniProt Q9BV23); experiment: Stability assessed as human ABHD6-mediated compound hydrolysis by HPLC analysis; conditions: read-out: Stability
T1 sequence (Q9BV23 whole entry): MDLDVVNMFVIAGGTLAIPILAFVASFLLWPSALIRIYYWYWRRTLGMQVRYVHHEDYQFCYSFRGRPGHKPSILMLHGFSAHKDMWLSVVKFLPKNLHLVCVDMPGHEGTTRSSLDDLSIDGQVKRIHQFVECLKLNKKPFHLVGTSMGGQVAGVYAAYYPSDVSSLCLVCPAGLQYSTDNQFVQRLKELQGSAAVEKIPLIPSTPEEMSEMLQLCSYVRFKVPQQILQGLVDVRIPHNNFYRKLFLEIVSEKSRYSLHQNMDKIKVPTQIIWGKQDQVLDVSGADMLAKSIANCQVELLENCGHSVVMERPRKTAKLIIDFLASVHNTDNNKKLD
Procedure, shortened: (§1)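 Human MGL or ABHD6 expressed in E. coli BL21(DE3); cell lysate in 150 mM NaCl, 50 mM Tris, 1% Triton X-100, pH 8.0. Lysate (0.5 µg total protein) incubated at 37 °C with compound or 2-AG reference for 30 min. Samples at 0–30 min quenched in acetonitrile. Analysed by C18 reversed-phase HPLC with UV at 204 nm against external standards.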

[2] = target: T2, MGL (monoglyceride lipase) (Homo sapiens, UniProt Q99685); experiment: Stability assessed as human MGL-mediated compound hydrolysis by HPLC analysis; conditions: read-out: Stability; procedure, shortened: as §1
T2 sequence (Q99685 whole entry): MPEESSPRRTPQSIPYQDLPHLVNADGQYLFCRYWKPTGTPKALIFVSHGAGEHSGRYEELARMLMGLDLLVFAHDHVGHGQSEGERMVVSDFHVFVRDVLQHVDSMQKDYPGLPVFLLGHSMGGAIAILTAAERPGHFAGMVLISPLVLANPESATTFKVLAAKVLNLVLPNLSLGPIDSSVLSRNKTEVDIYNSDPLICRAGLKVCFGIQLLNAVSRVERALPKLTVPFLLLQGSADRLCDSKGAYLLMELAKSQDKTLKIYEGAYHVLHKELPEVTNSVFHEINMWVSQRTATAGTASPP

[3] = target: T3, Prostaglandin G/H synthase 2 (Mus musculus, UniProt Q05769); experiment: Stability assessed as mouse COX2-mediated compound oxidation by measuring oxygen consumption by polarographic assay
T3 sequence (Q05769 whole entry): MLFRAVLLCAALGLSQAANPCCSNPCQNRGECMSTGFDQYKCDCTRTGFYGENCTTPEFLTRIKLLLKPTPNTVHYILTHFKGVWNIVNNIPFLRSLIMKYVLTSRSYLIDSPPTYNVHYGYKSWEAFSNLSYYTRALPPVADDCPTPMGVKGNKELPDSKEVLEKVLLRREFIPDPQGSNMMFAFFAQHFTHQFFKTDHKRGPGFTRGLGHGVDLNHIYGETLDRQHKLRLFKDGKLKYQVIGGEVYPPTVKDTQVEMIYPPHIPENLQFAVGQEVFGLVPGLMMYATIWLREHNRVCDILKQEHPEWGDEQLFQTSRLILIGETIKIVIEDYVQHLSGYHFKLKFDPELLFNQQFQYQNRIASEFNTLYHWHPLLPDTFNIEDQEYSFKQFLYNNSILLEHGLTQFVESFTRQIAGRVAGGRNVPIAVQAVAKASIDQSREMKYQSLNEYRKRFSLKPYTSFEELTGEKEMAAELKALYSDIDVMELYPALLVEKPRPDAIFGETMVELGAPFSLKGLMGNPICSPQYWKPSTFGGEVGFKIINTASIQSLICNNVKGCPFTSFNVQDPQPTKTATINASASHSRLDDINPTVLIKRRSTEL

CCCCC/C=C\[C@H](C)/C=C\C/C=C\C/C=C\CCCC(=O)N[C@H](C)CO
half-life [1]: 30 min
half-life [2]: 30 min
Stability [3]: Stable
